According to article PMC9016318 (Cancer Research and Treatment : Official Journal of Korean …, 2021):
No end group written: not given here.

Legend:
[1] = test system: Cal27 cells; assay: CCK-8 cytotoxicity, Cal27 cells; type: cell-based, human; conditions: CCK-8, 64 μM, 24 hours
Outline: (§1)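 Cells were seeded in 96-well plates and cultured 24 h: Jurkat T at 4,000/well, Cal27 at 2,000/well. Test peptide was added at 1–64 μM for 24 h, then CCK-8 for 2 h, and absorbance was read at 450. Viability % = (sample − no-cell baseline with peptide)/(untreated control − no-cell blank) × 100. Data are mean±standard error of three separate experiments.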

[2] = test system: Jurkat T cells; assay: CCK-8 cytotoxicity, Jurkat T cells; type: cell-based, human; conditions: CCK-8, 64 μM, 24 hours
Outline: as §1

[3] = test system: ICIK cells; assay: CCK-8 cytotoxicity, ICIK cells; type: cell-based, human; conditions: CCK-8, 64 μM, 24 hours
Outline: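 ICIK cells were human blood PBMCs, Ficoll-separated, held overnight at 4°C on anti-CD3 (OKT3, 10 μg/mL) coated dishes, then grown 10 days in RPMI 1640/10% FBS with IFN-γ 2000 U/mL and IL-2 10 ng/mL. They were seeded at 4,000/well and cultured 24 h. Test peptide at 1–64 μM was added for 24 h, then CCK-8 for 2 h, and absorbance read at 450. Viability was blank/baseline-corrected against untreated wells.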

[4] = target: human recombinant PD-1 protein (human, UniProt Q15116); assay: SPR
Sequence of human recombinant PD-1 protein (Q15116 25-170): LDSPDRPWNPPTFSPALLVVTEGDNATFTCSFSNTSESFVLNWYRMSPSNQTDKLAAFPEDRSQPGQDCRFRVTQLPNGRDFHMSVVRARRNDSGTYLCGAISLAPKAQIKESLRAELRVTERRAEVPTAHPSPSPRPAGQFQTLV

Molecule | cytotoxicity to stimulated Cal27 cells [1] | cytotoxicity to Jurkat T cells [2] | cytotoxicity to ICIK cells [3] | Kd [4] [µM]
SRLKEIANSPTQFWRMVARNTLGNGAKQSLNIEHARL [nABP284] | not directly cytotoxic | not directly cytotoxic | not directly cytotoxic | –
SRLKEIANSPTQFWRMVARNTLGNGAKQSLNIEHARL [nABP284] | – | – | – | 11.8
